Data set [1] can be described thus: Clearance in Sprague-Dawley rat at 1 mg/kg, iv and 3 mg/kg, po administered as cassette dosing. Format: ADME, organism-based. To be noted: in vivo. In short, it runs like this:
(§1)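 Rat PK: i.v. 1 mg/kg in NMP/PEG200 (3:7); p.o. 3 mg/kg in CMC/water/Tween (0.5:99:0.5). Exposure values dose normalized.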

Data set [2] concerns the target T1, Tyrosine-protein kinase receptor UFO (Homo sapiens, UniProt P30530).
T1 sequence (P30530 whole entry): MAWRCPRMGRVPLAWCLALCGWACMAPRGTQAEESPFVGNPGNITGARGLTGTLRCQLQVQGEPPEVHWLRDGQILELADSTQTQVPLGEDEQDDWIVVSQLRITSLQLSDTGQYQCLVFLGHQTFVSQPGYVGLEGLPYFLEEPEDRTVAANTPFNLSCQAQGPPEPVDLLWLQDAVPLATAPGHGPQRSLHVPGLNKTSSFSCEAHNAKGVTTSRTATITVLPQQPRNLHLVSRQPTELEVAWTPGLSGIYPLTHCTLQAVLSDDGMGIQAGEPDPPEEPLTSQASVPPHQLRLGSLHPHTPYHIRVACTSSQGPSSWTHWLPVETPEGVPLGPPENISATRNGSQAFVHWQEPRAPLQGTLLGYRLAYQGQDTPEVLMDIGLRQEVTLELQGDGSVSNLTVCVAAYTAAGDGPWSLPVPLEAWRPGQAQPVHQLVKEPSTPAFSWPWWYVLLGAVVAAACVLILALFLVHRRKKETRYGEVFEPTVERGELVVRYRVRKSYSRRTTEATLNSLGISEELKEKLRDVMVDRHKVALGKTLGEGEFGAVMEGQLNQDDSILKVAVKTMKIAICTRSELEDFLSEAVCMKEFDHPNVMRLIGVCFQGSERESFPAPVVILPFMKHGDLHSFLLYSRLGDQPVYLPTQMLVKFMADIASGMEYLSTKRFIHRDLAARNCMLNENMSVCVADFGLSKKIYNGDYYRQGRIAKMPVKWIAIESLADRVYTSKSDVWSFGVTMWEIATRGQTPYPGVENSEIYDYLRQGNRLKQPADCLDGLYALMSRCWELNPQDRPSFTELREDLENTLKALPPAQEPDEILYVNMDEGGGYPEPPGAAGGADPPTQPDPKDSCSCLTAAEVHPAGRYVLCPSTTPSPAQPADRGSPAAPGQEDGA
Description: Competitive binding affinity to human AXL.

The next data set concerns Rattus norvegicus. Description: Dose normalized Cmax in Sprague-Dawley rat at 1 mg/kg, iv and 3 mg/kg, po administered as cassette dosing. Format: ADME, organism-based. To be noted: in vivo. The gist of the method:
as §1

For data set [3], the target named is T2, Tyrosine-protein kinase Mer (Homo sapiens, UniProt Q12866).
T2 sequence (Q12866 whole entry): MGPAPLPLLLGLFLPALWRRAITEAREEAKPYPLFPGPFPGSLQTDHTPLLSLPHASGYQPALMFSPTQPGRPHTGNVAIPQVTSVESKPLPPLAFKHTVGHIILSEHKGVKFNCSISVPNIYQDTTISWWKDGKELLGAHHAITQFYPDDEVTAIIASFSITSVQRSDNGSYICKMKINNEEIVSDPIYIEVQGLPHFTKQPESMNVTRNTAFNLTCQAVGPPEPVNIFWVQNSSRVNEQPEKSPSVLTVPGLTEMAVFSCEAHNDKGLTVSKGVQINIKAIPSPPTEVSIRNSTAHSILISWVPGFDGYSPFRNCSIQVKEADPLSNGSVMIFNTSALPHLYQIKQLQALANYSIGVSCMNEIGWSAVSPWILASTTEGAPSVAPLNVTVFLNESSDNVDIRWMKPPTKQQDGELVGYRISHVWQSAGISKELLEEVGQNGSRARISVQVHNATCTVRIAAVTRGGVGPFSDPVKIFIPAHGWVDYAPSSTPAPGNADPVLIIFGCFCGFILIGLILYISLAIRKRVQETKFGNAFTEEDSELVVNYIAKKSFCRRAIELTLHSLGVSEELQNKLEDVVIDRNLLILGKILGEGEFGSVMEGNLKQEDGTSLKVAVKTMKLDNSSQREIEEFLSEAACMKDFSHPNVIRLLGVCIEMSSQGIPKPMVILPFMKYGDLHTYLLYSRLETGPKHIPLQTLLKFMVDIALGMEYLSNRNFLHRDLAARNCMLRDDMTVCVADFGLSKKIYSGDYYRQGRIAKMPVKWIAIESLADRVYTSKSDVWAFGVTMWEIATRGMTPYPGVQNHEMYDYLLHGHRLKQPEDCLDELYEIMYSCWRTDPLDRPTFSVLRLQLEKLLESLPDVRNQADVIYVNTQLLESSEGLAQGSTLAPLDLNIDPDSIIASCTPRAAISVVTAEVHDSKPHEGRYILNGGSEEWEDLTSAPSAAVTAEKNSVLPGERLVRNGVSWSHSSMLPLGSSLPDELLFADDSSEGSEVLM
Description: Competitive binding affinity to human MERTK.

`NC(=O)c1nnc(N[C@@H]2CCCC[C@@H]2N)nc1Nc1cccc2cc[nH]c12`: the clearance in data set [1] is 31 mL/min/kg. For the same molecule, the values for the Kd in data set [2] and in data set [3] were 71 nM and 150 nM, respectively. For the same molecule, in the data set with Rattus norvegicus, the Cmax/dose is 80 nM.

These data come from ChEMBL document CHEMBL3414433, “Discovery and profiling of a selective and efficacious Syk inhibitor” (J Med Chem, 2015).
